According to ChEMBL document CHEMBL4513216, “Probing the Open Global Health Chemical Diversity Library for Multistage-Active Starting Points for Next-Generation Antimalarials” (ACS Infect Dis, 2020):

Assay: Toxicity liver stage against HepG2, at 10uM
Format: cell-based
Parameters: test concentration 10 uM, cell line HepG2-A16-CD81EGFP
Details: human, HepG2-A16-CD81EGFP cells; read-out: INHIBITION
Procedure, shortened: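 Uninfected HepG2-A16-CD81EGFP cells, 3 × 10^3 per well, 1536-well, plated on prespotted compound at 10 μM final, parasite-free screening media added to match infected plates; puromycin 10 μM positive, DMSO 0.5% negative; run in parallel with 48 h PbLuc assay at 37 °C, 5% CO2; viability by CellTiter-Glo luminescence, normalized to controls.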

SMILES	cytotoxicity at 10 µM [%]
COC(=O)[C@@H]1Cc2[nH]cnc2CN1Cc1cc2ccccc2o1	0.994
N#CCCN1CC(O)CN(C(=O)c2cccc(C(F)(F)F)c2)CC1=O (configuration not stated)	7.84
O=S(=O)(c1cccs1)N1CCN(Cc2nc(-c3ccco3)cs2)CC1	21.2
O=C(Cc1ccccc1Cl)NCCN1CCC(c2cccs2)CC1	6.93
c1csc(CN2CCc3nc(N4CCOCC4)nc(NC4CC4)c3C2)n1	0.0529
Cn1nnc2c1CCN(S(C)(=O)=O)C2COCC1CC1 (configuration not stated)	-4.6
c1cncc(-c2ccc3c(c2)CCC32CCNCC2)c1	-10.3
CC(C)N1c2sc(-c3ccccc3)nc2CC1C(=O)NC1CCCC1 (configuration not stated)	10.3
Cc1ccnc(OC[C@@]23CCO[C@@H]2CCN(S(C)(=O)=O)C3)n1	9.34
CCOc1cccc2c1OCC(=O)N(c1ccc3c(c1)OCCO3)C2	13.1
Oc1nnc(-c2ccccc2)c2sc(N3CCCCC3)nc12	-1.81
O=c1[nH]nc2c(N3CCOCC3)nccn12	9.73
CCc1noc(CCC(=O)N[C@@H]2CC[C@@H](n3ccnc3C)[C@@H]2O)n1	-20.5
COc1ccc(CN(C)[C@@H]2CN(C(=O)c3cncs3)C[C@H]2O)cc1	-12.4
Cc1cnc(N)c(C(=O)C2CCN(C(=O)c3ccccc3F)CC2)c1	9.96
CCC(C)(CC(=O)OC)NCc1cc(C)on1 (configuration not stated)	-1.88
CCc1ccc(O)c(C(=O)N2CCN(CC(=O)N(CC)CC)CC2)c1	4.49
O=C(CN1CCc2cncnc2C1)NC(C1CC1)C1CC1	-5.42
O=C(Nc1cccnc1)NC1CCN(c2ccccc2OC(F)F)C1 (configuration not stated)	12.1
N#Cc1ccc(CN2CCCN(CCCn3cncn3)CC2)cc1	-2.89
O=C(CC1CN(Cc2ccccc2)CCO1)NCCN1CCOCC1 (configuration not stated)	6.67

SMILES	cytotoxicity at 10 µM [%]
CC(=O)N1Cc2ccccc2CC1C(=O)Nc1cc(C)ccn1 (configuration not stated)	-4.5
Cc1cc(N)nc(SC2CCN(c3ccccc3F)C2=O)n1 (configuration not stated)	-9.51
O=C(NC1(c2nccs2)CCCC1)c1[nH]nc(C2CC2)c1Cl	-24.6
CC(C)(C)OC(=O)N1CCCN1C(=O)c1cccc2cc[nH]c12	2.84
Cc1cc(CN(CCCO)c2ccccc2)on1	-4.91
OC(CN1CCN(CCOCC(F)(F)F)CC1)c1ccccc1 (configuration not stated)	-7.99
CCCn1nccc1NC(=O)c1ccc(Cl)c(N2CCNC2=O)c1	-5.07
NC1CCCN(Cc2cccc(C(F)(F)F)c2)C1=O (configuration not stated)	5.85
CC(CNC(=O)c1cnc[nH]1)Oc1ccccc1Br (configuration not stated)	2.74
CS(=O)(=O)Cc1nc(CN2CCc3ccccc3CC2)cs1	-7.73
Cc1ccc(C)c(C(=O)CN2C(=O)c3ccccc3CS2(=O)=O)c1	-8.42
CNc1cc(N2CCCC2CNCc2ccc(Cl)o2)ncn1 (configuration not stated)	-11.6
CCOC1CCC2(CCN(C(=O)c3csnn3)CC2)c2ccccc21 (configuration not stated)	-1.58
O=C(c1ccoc1)N1CCn2cnc(COCC3CC3)c2C1	-71.9
Cc1nc2[nH]cc(C(=O)N3CCCCC3c3ccc(F)cc3)c(=O)n2n1 (configuration not stated)	3.63
COc1cccc2c1OCC(Cc1cc(C(=O)N3CCCC3)ccn1)C2 (configuration not stated)	5.15
c1ccc(-c2nnc(N3CCCC4(CCOC4)C3)s2)cc1 (configuration not stated)	-2.37
CN(Cc1ccc(CCC(C)(C)O)cc1)Cc1cccnc1	15
CC(C)N(CCO)C(=O)C1CCC(=O)N(CCc2cccc(F)c2)C1 (configuration not stated)	-6.95
c1ccc(NCCn2cc(C3CCCNC3)nn2)cc1 (configuration not stated)	5.44
Cc1cc(C2CCC2)nc(NCC(C)(C)N2CCCC2)n1	-0.21

SMILES	cytotoxicity at 10 µM [%]
CN(CCNC(=O)c1cnc(-c2ccccc2)nc1)S(C)(=O)=O	4.3
CCCn1ccnc1CN1CCCC1c1ccccn1 (configuration not stated)	-7.25
Cc1ccc(C(=O)N2CC(c3cccnc3)C2)cc1N1CCNC1=O	-4.57
CC1=NN(CC(=O)N2CC[C@@H]3[C@@H](CCC(=O)N3CC(C)C)C2)CC1	0.88
CCC(C(=O)NCCc1nc(C)cc(C(F)(F)F)n1)n1cccn1 (configuration not stated)	-9.77
CSCCCNc1ncnc2cccc(F)c12	0.721
Cn1ccnc1CN1CCN(CC2CC2)[C@@H]2CS(=O)(=O)C[C@@H]21	1.02
CCC[C@H]1CN(c2nccc(OC)n2)C[C@@H]1NS(=O)(=O)N(C)C	-140
Cc1ccccc1N1CCN(C(=O)CC(C)C)CC1	-1.26
CN(C)C(=O)c1ccc(C2CCCN2C(=O)CCC2=NNC(=O)CC2)s1 (configuration not stated)	9.19
CCn1nc(C)c(CCN2CC3(CCOC3)CCC2=O)c1C (configuration not stated)	-118
O=C(Cc1ccsc1)N1CCC(Cn2cc(CCO)nn2)CC1	1.67
CCNc1ncc(C(=O)NCCc2csc(-c3ncccn3)n2)cn1	19.9
COc1cc(C)sc1C(=O)N1CC(c2cccnc2)C1	-8.97
CC1CN(C)CCN1C(=O)c1ccn(-c2ccc(F)cc2)n1 (configuration not stated)	-5.3
CCN(CC)Cc1ccc(C(=O)N2CCCC2c2cnn(C)c2)o1 (configuration not stated)	3.51
CCOCCCn1c(NC(=O)c2cnc(C)s2)nc2ccccc21	-30
NC(=O)C1CCN(C(=O)c2ccc(OCc3cscn3)cc2)CC1	-10.6
CN(C)C(=O)C1CCN(Cc2csc(C(C)(C)C)n2)CC1	-23
CC(Cn1cccn1)NCc1ccc(OCc2ccncc2)cc1 (configuration not stated)	-29.9
CC(C)Oc1ccccc1NC(=O)N1CCC(n2cncn2)CC1	-3.67

SMILES	cytotoxicity at 10 µM [%]
CC(c1nc(C2CC2)no1)N1CCN(Cc2ccc(C#N)cc2)CC1 (configuration not stated)	3.71
CC(NC(=O)NCCNc1ncccn1)c1cccs1 (configuration not stated)	-0.447
NC(=O)c1cc(C2CCCN(C(=O)CCc3ccsc3)C2)n[nH]1 (configuration not stated)	-5.79
Cc1cnn(CCNCC(=O)NCCOc2ccccc2)c1	-14
O=C(CN1CCCC1Cn1cncn1)NCCc1c(F)cccc1F (configuration not stated)	-6.24
CN(Cc1ccccc1)CC(O)Cn1cnc2ccsc2c1=O (configuration not stated)	-2.89
CC(=O)Nc1ccc(S(=O)(=O)NC(=O)CCC2CCCO2)cc1 (configuration not stated)	-5.11
Cc1c(C)n(CC(O)CN2CCOCC2)c2c(Cl)cccc12 (configuration not stated)	0.829
Cn1cncc1C(=O)N1C[C@@H]2CCN(c3cnccn3)C[C@@H]2C1	-96.6
CC(C)CC(=O)N1CCC2(CC1)COCCN2Cc1ccc(F)cc1	-77.1
Cc1noc(C)c1CN1CCc2ncc(CN(C)C)n2CC1	8.46
CCO[C@@H]1C[C@H]2CN(S(=O)(=O)c3cccs3)CCN2C1	8.52
O=C(C[C@@H]1COC[C@H]2CN(C3CCCC3)C[C@@H]12)N1CCCCO1	7.92
COCC1c2c(cnn2C)CCN1C(=O)c1cscn1 (configuration not stated)	-101
COc1ccc(CN2CCCn3cnc(COC(C)C)c3C2)cc1	-74.9
CN(C)S(=O)(=O)N1CC[C@]2(C[C@H](OCc3ccccn3)CO2)C1	11.6
c1coc(COCc2ncn3c2CN(Cc2cccs2)CCC3)c1	-76.2
CCCC(=O)N1CC[C@@H]2[C@H](CC1)N(Cc1cccc(C)n1)CCS2(=O)=O	-2.88
CCn1c(Cn2cncn2)nnc1C1CCN(CC2[C@H]3CNC[C@@H]23)CC1 (some centres not stated)	6.77
